Data taken from ChEMBL document CHEMBL1136800 (J Med Chem, 2003).

Assays:
[1] = Increase in intracellular cGMP concentration in atrial natriuretic factor treated rat aortic smooth muscle cells.; format: functional, tissue-based; conditions: Aorta
How it was run: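 Primary rat aortic smooth muscle cells grown in DMEM with 10% FCS and used at confluence (3-5 days). Compound in PBS for 30 min at 37 °C, then ANF 0.1 µM for 10 min at 37 °C. Intracellular cGMP extracted with 65% ethanol and measured by scintillation proximity immunoassay, in triplicate wells; DMSO ≤0.1%. EC50 is the concentration giving half the maximal cGMP increase seen at saturating compound.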

[2] = target: cGMP-specific 3',5'-cyclic phosphodiesterase (Bos taurus, UniProt Q28156); assay: Inhibitory activity against bovine PDE5 (phosphodiesterase-5).
[3] = target: cGMP-dependent 3',5'-cyclic phosphodiesterase (Homo sapiens, UniProt O00408); assay: Inhibition of human recombinant PDE2 (phosphodiesterase 2)
How it was run: (§1)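 Incubated 30 min at 30 °C under initial-velocity conditions (≤10-15% hydrolysis). Product separated on QAE Sephadex and counted by scintillation; final DMSO 2%.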

Phosphodiesterase 3B = Phosphodiesterase 3B (Bos taurus, UniProt E1BN64); assay: Inhibition of bovine aorta PDE3 (phosphodiesterase 3); how it was run: as §1
Phosphodiesterase 1 = Phosphodiesterase 1 (Bos taurus, UniProt Q01061+P14100); assay: Inhibition of bovine aorta PDE1 (phosphodiesterase 1); format: protein assay; how it was run: as §1
Phosphodiesterase 4 = Phosphodiesterase 4 (Homo sapiens, UniProt P27815+Q08499+Q07343+Q08493); assay: Inhibition of human recombinant PDE4 (phosphodiesterase 4); format: protein assay; how it was run: as §1

Sequence of cGMP-dependent 3',5'-cyclic phosphodiesterase (O00408 whole entry): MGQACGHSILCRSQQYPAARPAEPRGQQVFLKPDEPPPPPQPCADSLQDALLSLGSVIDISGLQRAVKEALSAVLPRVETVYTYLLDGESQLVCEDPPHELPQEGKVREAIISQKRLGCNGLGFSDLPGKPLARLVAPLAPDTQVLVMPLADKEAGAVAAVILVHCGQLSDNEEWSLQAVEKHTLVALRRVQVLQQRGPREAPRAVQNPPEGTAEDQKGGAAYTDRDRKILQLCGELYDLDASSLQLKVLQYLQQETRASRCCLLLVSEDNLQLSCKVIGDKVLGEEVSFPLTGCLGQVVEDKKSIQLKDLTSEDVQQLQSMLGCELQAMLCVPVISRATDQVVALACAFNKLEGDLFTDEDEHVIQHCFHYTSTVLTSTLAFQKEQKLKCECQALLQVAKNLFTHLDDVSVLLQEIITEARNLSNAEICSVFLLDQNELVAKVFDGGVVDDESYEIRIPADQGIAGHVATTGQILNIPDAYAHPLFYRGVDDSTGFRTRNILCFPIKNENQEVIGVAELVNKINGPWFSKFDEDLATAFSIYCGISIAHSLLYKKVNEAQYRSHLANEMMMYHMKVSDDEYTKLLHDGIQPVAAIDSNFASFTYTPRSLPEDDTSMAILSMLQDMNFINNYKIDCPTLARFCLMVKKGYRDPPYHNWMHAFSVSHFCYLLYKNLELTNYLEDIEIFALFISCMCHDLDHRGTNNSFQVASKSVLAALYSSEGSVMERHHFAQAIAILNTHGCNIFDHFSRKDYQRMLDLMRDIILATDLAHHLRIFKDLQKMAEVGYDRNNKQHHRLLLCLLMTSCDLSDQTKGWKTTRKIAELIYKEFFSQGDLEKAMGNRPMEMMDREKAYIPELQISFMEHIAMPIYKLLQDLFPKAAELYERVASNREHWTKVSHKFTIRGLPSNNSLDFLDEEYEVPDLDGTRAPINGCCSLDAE
Sequence of Phosphodiesterase 3B (E1BN64 whole entry): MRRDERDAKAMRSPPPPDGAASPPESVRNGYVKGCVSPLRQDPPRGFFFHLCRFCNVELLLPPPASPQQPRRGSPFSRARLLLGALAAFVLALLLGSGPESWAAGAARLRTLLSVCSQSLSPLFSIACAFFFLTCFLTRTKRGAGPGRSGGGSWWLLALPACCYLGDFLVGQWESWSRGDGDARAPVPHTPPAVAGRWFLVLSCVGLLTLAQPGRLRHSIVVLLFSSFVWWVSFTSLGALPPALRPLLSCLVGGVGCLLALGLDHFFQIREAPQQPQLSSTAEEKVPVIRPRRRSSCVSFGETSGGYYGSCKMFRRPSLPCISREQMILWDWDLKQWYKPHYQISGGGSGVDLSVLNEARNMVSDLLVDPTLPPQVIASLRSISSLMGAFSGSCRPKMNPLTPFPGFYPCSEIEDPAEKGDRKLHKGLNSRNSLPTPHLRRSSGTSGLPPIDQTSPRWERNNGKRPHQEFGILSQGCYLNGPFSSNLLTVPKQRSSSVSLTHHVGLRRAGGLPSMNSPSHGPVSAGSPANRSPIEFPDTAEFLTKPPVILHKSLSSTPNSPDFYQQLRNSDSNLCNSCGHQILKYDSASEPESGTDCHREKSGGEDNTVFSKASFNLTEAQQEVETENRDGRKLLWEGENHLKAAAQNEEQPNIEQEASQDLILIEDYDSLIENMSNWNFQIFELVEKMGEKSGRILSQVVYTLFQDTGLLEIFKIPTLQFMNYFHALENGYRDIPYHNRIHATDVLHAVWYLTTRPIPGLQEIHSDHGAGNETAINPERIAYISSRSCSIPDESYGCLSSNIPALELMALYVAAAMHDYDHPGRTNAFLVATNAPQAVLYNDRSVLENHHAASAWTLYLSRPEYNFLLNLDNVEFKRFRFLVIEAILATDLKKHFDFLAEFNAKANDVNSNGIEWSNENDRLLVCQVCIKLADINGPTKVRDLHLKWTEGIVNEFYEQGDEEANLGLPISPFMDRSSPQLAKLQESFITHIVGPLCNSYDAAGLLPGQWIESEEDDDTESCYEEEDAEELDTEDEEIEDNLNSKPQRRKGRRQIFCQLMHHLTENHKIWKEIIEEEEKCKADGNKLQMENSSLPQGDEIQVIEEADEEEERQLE

## COc1ccc([C@H]2c3[nH]c4ccccc4c3C[C@@H]3C(=O)NC(=O)N23)cc1
[1]
  EC50: 3000 nM
[2]
  IC50: 20 nM

## COc1ccc([C@@H]2c3[nH]c4ccccc4c3C[C@@H]3C(=O)N(C4CCCCC4)C(=O)N23)cc1
[3]
  IC50: > 10000 nM
Phosphodiesterase 3B
  IC50: > 10000 nM
[1]
  EC50: 300 nM
Phosphodiesterase 1
  IC50: > 10000 nM
[2]
  IC50: 7 nM
Phosphodiesterase 4
  IC50: > 10000 nM

## CCCCN1C(=O)[C@H]2Cc3c([nH]c4ccccc34)[C@@H](c3ccc(Cl)cc3)N2C1=O
[1]
  EC50: > 10000 nM
[2]
  IC50: 50 nM

## CCCCN1C(=O)[C@H]2Cc3c([nH]c4ccccc34)[C@@H](c3cccnc3)N2C1=O
[2]
  IC50: 90 nM

## CCCCN1C(=O)[C@H]2Cc3c(n(C)c4ccccc34)[C@@H](c3ccc(OC)cc3)N2C1=O
[2]
  IC50: > 10000 nM

## CCN1C(=O)[C@H]2Cc3c([nH]c4ccccc34)[C@@H](c3ccc(OC)cc3)N2C1=O
[1]
  EC50: 400 nM
[2]
  IC50: 10 nM

## COc1ccc([C@H]2c3[nH]c4ccccc4c3C[C@@H]3C(=O)N(CCc4ccccn4)C(=O)N23)cc1
[1]
  EC50: 1500 nM
[2]
  IC50: 6 nM

## CCCCN1C(=O)[C@H]2Cc3c([nH]c4ccccc34)[C@H](c3ccc(C#N)cc3)N2C1=O
[2]
  IC50: 300 nM

## COc1ccc([C@H]2c3[nH]c4ccccc4c3C[C@@H]3C(=O)N(CCN(C)C)C(=O)N23)cc1
[1]
  EC50: 3500 nM
[2]
  IC50: 30 nM

## COc1ccc([C@H]2c3[nH]c4ccccc4c3C[C@@H]3C(=O)N(C4CCCCC4)C(=O)N23)cc1
[1]
  EC50: 100 nM
[2]
  IC50: 3 nM

## CCCCN1C(=O)[C@H]2Cc3c([nH]c4ccccc34)[C@@H](c3cccc(Cl)c3)N2C1=O
[1]
  EC50: 4000 nM
[2]
  IC50: 50 nM

## COc1ccc([C@@H]2c3[nH]c4ccccc4c3C[C@@H]3C(=O)N(Cc4ccccc4)C(=O)N23)cc1
[3]
  IC50: > 10000 nM
Phosphodiesterase 3B
  IC50: > 10000 nM
[1]
  EC50: 150 nM
Phosphodiesterase 1
  IC50: > 10000 nM
[2]
  IC50: 4 nM
Phosphodiesterase 4
  IC50: > 10000 nM

## CCCCN1C(=O)[C@H]2Cc3c([nH]c4ccccc34)[C@@H](c3ccc(C#N)cc3)N2C1=O
[2]
  IC50: 900 nM

## CCCCN1C(=O)[C@H]2Cc3c([nH]c4ccccc34)[C@@H](c3ccoc3)N2C1=O
[2]
  IC50: 100 nM

## CCCCN1C(=O)[C@H]2Cc3c([nH]c4ccccc34)[C@@H](c3ccncc3)N2C1=O
Phosphodiesterase 3B
  IC50: > 10000 nM
Phosphodiesterase 1
  IC50: 2000 nM
[2]
  IC50: 300 nM
Phosphodiesterase 4
  IC50: > 10000 nM

## CCN1C(=O)[C@H]2Cc3c([nH]c4ccccc34)[C@H](c3ccc(OC)cc3)N2C1=O
[1]
  EC50: 1500 nM
[2]
  IC50: 7 nM

## CCCCN1C(=O)[C@H]2Cc3c([nH]c4ccccc34)[C@@H](c3ccsc3)N2C1=O
[2]
  IC50: 30 nM

## CCCCN1C(=O)[C@H]2Cc3c([nH]c4ccccc34)[C@H](c3ccccc3)N2C1=O
[1]
  EC50: 2000 nM
[2]
  IC50: 20 nM

## CCCCN1C(=O)[C@H]2Cc3c([nH]c4ccccc34)[C@H](c3ccc(OC)cc3)N2C1=O
[3]
  IC50: > 10000 nM
Phosphodiesterase 3B
  IC50: > 10000 nM
[1]
  EC50: 1000 nM
Phosphodiesterase 1
  IC50: > 10000 nM
Phosphodiesterase 4
  IC50: > 10000 nM

## COc1ccc([C@H]2c3[nH]c4ccccc4c3C[C@@H]3C(=O)N(Cc4cccnc4)C(=O)N23)cc1
[1]
  EC50: 5500 nM
[2]
  IC50: 20 nM

## COc1ccc([C@H]2c3[nH]c4ccccc4c3C[C@@H]3C(=O)N(Cc4ccccc4)C(=O)N23)cc1
[1]
  EC50: > 10000 nM
[2]
  IC50: 18 nM

## COc1ccc([C@@H]2c3[nH]c4ccccc4c3C[C@@H]3C(=O)N(C)C(=O)N23)cc1
[1]
  EC50: 1000 nM
[2]
  IC50: 10 nM

## CCCCN1C(=O)[C@H]2Cc3c([nH]c4ccccc34)[C@H](c3ccc(Cl)cc3)N2C1=O
[1]
  EC50: 1500 nM
[2]
  IC50: 20 nM

## COc1ccc([C@H]2c3[nH]c4ccccc4c3C[C@@H]3C(=O)N(CCN4CCCC4)C(=O)N23)cc1
[1]
  EC50: 10000 nM
[2]
  IC50: 100 nM

## CCCCN1C(=O)[C@H]2Cc3c([nH]c4ccccc34)[C@@H](c3ccc(OC)cc3)N2C1=O
[3]
  IC50: > 10000 nM
Phosphodiesterase 3B
  IC50: > 10000 nM
[1]
  EC50: 700 nM
Phosphodiesterase 1
  IC50: > 10000 nM
Phosphodiesterase 4
  IC50: > 10000 nM

## CCCCN1C(=O)[C@H]2Cc3c([nH]c4ccccc34)[C@@H](c3ccccc3)N2C1=O
[1]
  EC50: 5000 nM
[2]
  IC50: 60 nM

## CCOC(=O)c1cc2c(cn1)[nH]c1ccccc12
[2]
  IC50: 800 nM

## CCCCN1C(=O)[C@H]2Cc3c([nH]c4ccccc34)[C@H](c3cccc(Cl)c3)N2C1=O
[1]
  EC50: > 10000 nM
[2]
  IC50: 50 nM

## CCCCN1C(=O)[C@H]2Cc3c([nH]c4ccccc34)[C@H](c3ccccc3OC)N2C1=O
[2]
  IC50: 1000 nM

## CCCOc1ccccc1-c1nc2[nH]nnc2c(=O)[nH]1 [ZAPRINAST]
Phosphodiesterase 3B
  IC50: > 10000 nM
Phosphodiesterase 1
  IC50: 2600 nM
